High-throughput results (PubChem)
In the library only some 2.6% were active in any assay of this set; here they are far more common.
SENP6 block: SENP6 protease inhibition | AID 2599 | Recombinant SENP6 catalytic domain, aminoluciferin luminescence | inhibition, % at 10 µM | 1.8% of 330,000 active;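 active = inhibition above about 50% at the single tested dose, limit read from the data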;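 also: plate controls were DMSO wells with enzyme for no effect and DMSO wells lacking enzyme for full effect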
SENP1 FRET inh: blocks the human SENP1 SUMO protease catalytic domain | 0.21% of 360,000 active | AID 624204 | recombinant SENP1 catalytic domain, CyPet-SUMO1-YPet FRET cleavage | inhibition, % at 10 µM;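 active = inhibition at least 30% at 10 µM, raw YFP signal under a set limit, fluorescence ratio 0.5 to 1.5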;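 also: 0% = enzyme with DMSO and 100% = no enzyme wells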
Target sequence (Q9P0U3 419-644 limits assumed): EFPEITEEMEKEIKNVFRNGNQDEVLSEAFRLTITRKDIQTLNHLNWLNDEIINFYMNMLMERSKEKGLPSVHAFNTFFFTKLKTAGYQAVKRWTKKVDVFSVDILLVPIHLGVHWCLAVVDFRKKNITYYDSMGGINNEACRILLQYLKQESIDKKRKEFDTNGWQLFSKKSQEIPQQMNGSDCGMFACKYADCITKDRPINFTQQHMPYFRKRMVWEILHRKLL
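Material: hSENP1 catalytic domain, recombinant; medium: Tris pH 8 with BME, BSA, NP40 and catalase; compound: single concentration of 10 µM compound, 0.5% DMSO final; technique: FRET read of cyan and yellow fluorescence; timing: 50 min enzyme reaction, room temperature, light-protected; reagent: SFCypet-SUMO1-SFYpet substrate at 25 nM; control set: no-enzyme low, enzyme-DMSO high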
SENP8 block-1: SENP8 (human) protease inhibition. Q96LD8. recombinant SENP8, Nedd8 substrate fluorescence. inhibition, % at 20 µM. 0.64% of 360,000 active. AID 602440; in the data active = inhibition mostly above about 40%, no sharp cut-off; inactive = mostly below about 27%
Target sequence (Q96LD8 whole entry, looked up): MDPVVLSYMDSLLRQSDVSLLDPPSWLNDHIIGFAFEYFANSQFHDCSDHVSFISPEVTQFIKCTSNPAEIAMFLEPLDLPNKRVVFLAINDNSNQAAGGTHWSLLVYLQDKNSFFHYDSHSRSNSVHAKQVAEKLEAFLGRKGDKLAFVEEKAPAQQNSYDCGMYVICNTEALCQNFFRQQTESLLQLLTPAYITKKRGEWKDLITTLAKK
SENP8 block-2: blocks the human protease SENP8 | 1.2% of 330,000 active | Q96LD8 | purified SENP8, Z-RLRGG-aminoluciferin cleavage, luminescence | inhibition, % at 10 µM | AID 2540; in the data active = inhibition above about 50%
UCH37 DUB inh: human UCH37 deubiquitinating enzyme inhibition. Q9Y5K5. purified proteasome/UCH37, Ub-AMC cleavage fluorescence. inhibition, % (concentration not given with the values). 0.33% of 330,000 active. AID 588478;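 active = mean inhibition over replicate wells above about 20%, limit read from the data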;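 also: 0% = compound-free wells with enzyme and 100% = wells lacking proteasome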
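system = Proteasome-associated human UCH37 deubiquitinase | amount = 0.15 nM proteasome as dispensed | medium = pH 7.4 Tris-HCl (50 mM) with ovalbumin, ATP-MgCl2, DTT | incubation = 30 min preincubation with enzyme, 25 min cleavage at room temperature | detection = AMC fluorescence 355/460 nm | read-out basis = percent inhibition | controls = no-proteasome and no-compound wells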
SENP7 block: SENP7 protease inhibition. Q9BQF6. 1.5% of 330,000 active. recombinant SENP7, Z-RLRGG-aminoluciferin luminescence, 40 min. inhibition, % at 5 µM;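 active = inhibition above about 50% at the single test dose, limit read from the data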;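 also: plate controls were DMSO with enzyme for no effect and no enzyme buffer wells for full effect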
SENP8 confirm: human SENP8 inhibition, confirmed | Recombinant SENP8, Z-RLRGG-aminoluciferin luminescence, 60 min | shares compounds with SENP7 block | 40% of 6,200 active | inhibition, % at 12.5 µM;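 active = mean inhibition across replicates above about 50%, limit read from the data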
SENP6 confirm: human SENP6 inhibition, confirmed; shares compounds with SENP7 block; recombinant SENP6, Z-RLRGG-aminoluciferin luminescence; inhibition, % at 12.5 µM; 58% of 6,200 active; AID 488915
SENP7 confirm: confirmation of human SENP7 protease inhibitors; 69% of 6,200 active; shares compounds with SENP7 block; recombinant SENP7, Z-RLRGG-aminoluciferin luminescence, 40 min; inhibition, % at 12.5 µM; AID 488917
Casp3 SENP sel: caspase-3 inhibition (SENP selectivity assay). shares compounds with SENP7 block. purified caspase-3, Z-DEVD-aminoluciferin luminescence, 60 min. inhibition, % at 12.5 µM. 60% of 6,200 active;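 active = mean inhibition above about 50%, limit read from the data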;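 also: plate controls were enzyme with DMSO for no effect and wells without caspase-3 for full effect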
Target sequence (P42574 28-227 limits assumed): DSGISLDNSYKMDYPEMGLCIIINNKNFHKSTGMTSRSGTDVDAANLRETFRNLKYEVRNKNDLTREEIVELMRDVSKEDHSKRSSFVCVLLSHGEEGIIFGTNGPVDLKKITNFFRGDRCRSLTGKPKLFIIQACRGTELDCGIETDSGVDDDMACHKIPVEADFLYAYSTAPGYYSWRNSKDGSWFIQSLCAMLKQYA
Luc interf: interferes with luciferase luminescence in SENP counter-screen; Pre-incubated SENP8/Z-RLRGG-aminoluciferin, luciferase luminescence interference; inhibition, % at 12.5 µM; shares compounds with SENP7 block; 39% of 6,200 active;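 active = mean inhibition above about 50% when retested at one dose, limit read from the data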;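 also: plate controls were DMSO wells with completed reaction for no effect and substrate without enzyme for full effect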
The depositor's hits bear a star; / = not tested or not shown.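 The calls were made as follows, unless noted: active = mean inhibition above about 50% in the one-dose retest (limit read from the data); inactive = the rest.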

SMILES | SENP6 block | SENP1 FRET inh | SENP8 block-1 | SENP8 block-2 | UCH37 DUB inh | SENP7 block | SENP8 confirm | SENP6 confirm | SENP7 confirm | Casp3 SENP sel | Luc interf
O=C(COC(=O)c1ccc(O)cc1)Nc1ccc2c(c1)OCCO2 | -11 | 1 | 7 | -10 | 1 | -1 | / | / | / | / | /
O=C(NNC(=O)c1ccc2ccccc2c1O)c1cccs1 | 26 | -1 | -196 | 9 | 0 | -2 | / | / | / | / | /
CN(C)CCNC(=O)C=NO | / | / | / | / | 1 | / | / | / | / | / | /
COC(=O)c1ccc2c(c1O)C(=O)c1ccccc1C2=O | 71* | 12 | 27 | 44 | 4 | 44 | 41 | 55* | 66* | 74* | 10
O=C(Nc1ccc2c(c1)OCO2)c1cccs1 | 65* | 3 | 0 | 16 | 2 | 48 | 49 | 42 | 72* | 74* | 55*
O=C(Nc1ccc(F)cc1)/C(Cl)=C/c1ccccc1 | 3 | 1 | 11 | 79* | 6 | 88* | -11 | 79* | 96* | 72* | 14
N/C(=N\OC(=O)c1ccccc1Cl)c1ccccn1 | 96* | -1 | 6 | 93* | 3 | 100* | 97* | 98* | 102* | 98* | 97*
Cc1ccc(N2C(=O)c3ccc(N)cc3C2=O)cc1C | 65* | -25 | -88 | 40 | -15 | 51* | 63* | 60* | 86* | 54* | 63*
Cc1ccccc1CC(=O)Nc1ccc(C(=O)N2CCCC2)cc1 | 41 | 2 | 8 | 17 | -3 | 55* | 44 | 40 | 69* | 78* | 53*
CC(C)(C)c1ccc(OCc2ccc(C(=O)NN)o2)cc1 | -4 | 3 | -2 | 2 | 6 | -2 | / | / | / | / | /
O=C(CCCO)c1ccc2c(c1)OCCO2 | 0 | 2 | 3 | -2 | 0 | 7 | / | / | / | / | /
COc1cccc(/C=N/Nc2c(Cl)cncc2Cl)c1O | 76* | 4 | 15 | 66* | / | 62* | 74* | 71* | 90* | 65* | 72*
O=C(Nc1ccc2ccccc2n1)c1ccccc1Cl | 88* | 0 | 5 | 89* | 4 | 95* | 94* | 94* | 102* | 94* | 33
O=C(NN=Cc1ccccn1)c1ccccc1O | / | / | / | / | 1 | / | / | / | / | / | /
C#CCn1cc(C=NNC(=O)c2cc3ccccc3o2)c2ccccc21 | / | / | / | / | -78 | / | / | / | / | / | /
CNC(=O)c1ccc(-c2sc3nc(N4CCOCC4)c4c(c3c2N)CCCC4)o1 | 55* | -22 | -251 | 5 | -407 | 35 | 2 | 8 | 5 | 4 | -1
COc1ccc(-n2nc3cc(N)c(Br)cc3n2)cc1 | 84* | -22 | -358 | 74* | -3 | 67* | 26 | 67* | 89* | 36 | 8
CC(=O)Nc1ccc(NC(=O)/C=C/c2ccc3c(c2)OCO3)cc1 | -17 | 1 | 12 | -1 | -20 | 7 | / | / | / | / | /
Cc1cc(C(=O)Nc2ccc(N3CCCCC3)cc2)no1 | 50 | 1 | 11 | 38 | 0 | 54* | 17 | 56* | 77* | 81* | 19
Cc1cc(C=Nn2cnnc2)c(O)c([N+](=O)[O-])c1 | / | / | / | / | 13 | / | / | / | / | / | /
Cc1cccc(C(=O)Nc2ccc3ccccc3c2)c1 | 83* | 1 | 7 | 73* | 2 | 75* | 74* | 76* | 94* | 58* | 30
Cn1c(/C=C/c2ccccc2)nc2ccccc21 | 99* | 0 | -409 | 97* | -288 | 99* | 99* | 100* | 103* | 99* | 98*
COc1ccc(/C=N/Nc2nc3ccccc3o2)cc1O | 45 | 2 | -16 | 64* | / | 73* | 84* | 84* | 97* | 82* | 82*
COc1cc(/C=N/N2CCCCC2)cc([N+](=O)[O-])c1O | -17 | 8 | 20 | 1 | / | 1 | / | / | / | / | /
O=C1OC(c2cc(Br)c(O)c(Br)c2)c2ccccc21 (centres undefined) | / | 2 | 7 | / | 3 | / | / | / | / | / | /
SMILES | SENP6 block | SENP1 FRET inh | SENP8 block-1 | SENP8 block-2 | UCH37 DUB inh | SENP7 block | SENP8 confirm | SENP6 confirm | SENP7 confirm | Casp3 SENP sel | Luc interf
Oc1c(C=Nc2cccnc2)sc2ccccc12 | 78* | -54 | -195 | 58* | 18 | 13 | 7 | 73* | 95* | 81* | 75*
Cc1cccc(N2C(=O)c3cccc4cccc(c34)C2=O)c1 | 0 | 0 | 14 | 0 | 4 | -2 | / | / | / | / | /
Cc1cc(=O)[nH]c(SCC(=O)c2ccccc2)c1C#N | 74* | -15 | 26 | 60* | 0 | 26 | 72* | 74* | 94* | 82* | 79*
N/C(=N\OC(=O)Nc1ccccc1)c1ncc(C(F)(F)F)cc1Cl | 50* | 2 | 20 | 29 | 1 | 7 | 52* | 47 | 77* | 69* | 57*
CCOc1cc(C=NNc2cccc(C(=O)O)c2)ccc1OCC(=O)N1CCCCC1 | / | / | / | / | 0 | / | / | / | / | / | /
CCOc1ccc2nc(NC(=O)c3cccnc3)sc2c1 | 84* | -1 | -133 | 71* | -6 | 86* | 12 | 20 | 41 | 40 | 6
COc1ccc(Nc2nc(-c3cccnc3)cs2)c(OC)c1 | 12 | 2 | 7 | -9 | 3 | -18 | / | / | / | / | /
O=C(COC(=O)c1ccc(Br)o1)Nc1ncc([N+](=O)[O-])s1 | 74* | -18 | 18 | 65* | 4 | 28 | 69* | 66* | 86* | 78* | 73*
O=C(Cn1cnc([N+](=O)[O-])n1)NN=Cc1cccc(Cl)c1 | / | / | / | / | 2 | / | / | / | / | / | /
Nc1ccc(-n2nc3ccccc3n2)cc1 | 41 | -123 | -452 | 38 | -246 | 64* | 36 | 56* | 87* | 60* | 67*
O=C(CNC(=O)c1ccccc1Br)NN=Cc1ccco1 | / | / | / | / | 0 | / | / | / | / | / | /
COc1cc(C=NNC(=O)C(C)Nc2n[nH]c(=O)[nH]c2=O)ccc1O (centres undefined) | / | / | / | / | 2 | / | / | / | / | / | /
Cc1[nH]n(-c2ccccc2)c(=O)c1C=Nn1c(C)nc2ccccc2c1=O | / | / | / | / | 5 | / | / | / | / | / | /
